Measured values: ChEMBL document CHEMBL1165965, “Synthesis and structure-activity relationships of 1,2,3,4-tetrahydropyrido[2,3-b]pyrazines as potent and selective inhibitors of the anaplastic lymphoma kinase” (Bioorg Med Chem, 2010)

Key:
[1] = biological target: Serine/threonine-protein kinase 25 (Homo sapiens) (UniProt O00506); assay: Inhibition of YSK1 at 1 uM
[2] = test system: Tyrosine-protein kinase ABL1 (Homo sapiens), P00519 [E255K]; assay: Inhibition of ABL1 E255K mutant at 1 uM
Summary of the method: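 Ambit KINOMEscan screen at a single concentration across a 250–400 kinase panel, recorded as percent inhibition. Selectivity was expressed as S(90), the fraction of kinases inhibited >90%.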

[3] = biological target: Protein kinase C theta type (Homo sapiens) (UniProt Q04759); assay: Inhibition of PRKCQ at 1 uM
Sequence of Protein kinase C theta type (Homo sapiens) (Q04759 whole entry, looked up): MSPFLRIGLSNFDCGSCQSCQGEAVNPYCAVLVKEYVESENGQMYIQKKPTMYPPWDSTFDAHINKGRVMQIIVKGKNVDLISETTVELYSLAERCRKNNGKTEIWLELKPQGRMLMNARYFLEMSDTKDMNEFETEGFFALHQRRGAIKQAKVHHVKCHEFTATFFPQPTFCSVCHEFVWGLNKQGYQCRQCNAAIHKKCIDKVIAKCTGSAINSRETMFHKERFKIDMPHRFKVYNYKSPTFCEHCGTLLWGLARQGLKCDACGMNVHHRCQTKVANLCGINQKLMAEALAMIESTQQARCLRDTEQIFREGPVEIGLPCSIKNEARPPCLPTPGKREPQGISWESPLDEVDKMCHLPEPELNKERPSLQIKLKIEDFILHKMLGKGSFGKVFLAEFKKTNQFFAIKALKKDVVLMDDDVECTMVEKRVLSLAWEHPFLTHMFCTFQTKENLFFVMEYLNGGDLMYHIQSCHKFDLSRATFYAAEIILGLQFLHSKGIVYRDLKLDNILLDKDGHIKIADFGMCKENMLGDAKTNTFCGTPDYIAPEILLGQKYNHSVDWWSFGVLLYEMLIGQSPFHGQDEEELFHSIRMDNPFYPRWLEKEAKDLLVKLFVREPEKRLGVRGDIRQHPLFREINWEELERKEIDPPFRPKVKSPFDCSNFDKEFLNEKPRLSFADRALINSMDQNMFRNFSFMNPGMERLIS

[4] = biological target: T1, Ephrin type-A receptor 1 (Homo sapiens) (UniProt P21709); assay: Inhibition of EPHA1 at 1 uM
T1 sequence (whole entry): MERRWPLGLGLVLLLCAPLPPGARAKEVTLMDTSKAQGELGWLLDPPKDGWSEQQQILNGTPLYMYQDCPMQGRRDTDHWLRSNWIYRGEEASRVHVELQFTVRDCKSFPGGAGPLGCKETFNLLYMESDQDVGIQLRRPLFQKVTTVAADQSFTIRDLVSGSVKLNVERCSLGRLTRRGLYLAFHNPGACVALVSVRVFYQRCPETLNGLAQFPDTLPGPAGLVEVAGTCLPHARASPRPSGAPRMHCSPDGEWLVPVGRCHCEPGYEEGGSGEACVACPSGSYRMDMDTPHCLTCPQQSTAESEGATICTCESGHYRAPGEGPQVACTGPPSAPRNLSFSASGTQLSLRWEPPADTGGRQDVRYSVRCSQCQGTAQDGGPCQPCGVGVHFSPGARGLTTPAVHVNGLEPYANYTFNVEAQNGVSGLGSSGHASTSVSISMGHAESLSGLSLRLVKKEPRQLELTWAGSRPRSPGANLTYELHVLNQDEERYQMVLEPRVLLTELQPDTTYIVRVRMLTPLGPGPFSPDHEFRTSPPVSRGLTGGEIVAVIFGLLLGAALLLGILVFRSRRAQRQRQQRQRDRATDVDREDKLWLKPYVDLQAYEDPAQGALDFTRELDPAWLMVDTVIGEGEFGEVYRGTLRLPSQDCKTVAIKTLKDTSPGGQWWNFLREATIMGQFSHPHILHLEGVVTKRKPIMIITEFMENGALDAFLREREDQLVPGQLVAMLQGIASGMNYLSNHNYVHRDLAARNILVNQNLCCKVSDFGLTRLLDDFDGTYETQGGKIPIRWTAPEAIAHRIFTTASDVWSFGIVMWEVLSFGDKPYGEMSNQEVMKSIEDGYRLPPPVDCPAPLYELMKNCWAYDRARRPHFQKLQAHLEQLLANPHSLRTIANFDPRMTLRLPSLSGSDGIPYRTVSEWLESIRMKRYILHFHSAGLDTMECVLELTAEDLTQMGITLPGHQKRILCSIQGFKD
Summary of the method: (§1)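 Single-concentration screen using Ambit Bioscience KINOMEscan technology across a panel of 250–400 kinases. Per-kinase inhibition from this screen was summarized as S(90), the fraction of kinases inhibited by more than 90%.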

[5] = biological target: T2, Ephrin type-A receptor 8 (Homo sapiens) (UniProt P29322); assay: Inhibition of EPHA8 at 1 uM; summary of the method: as §1
T2 sequence (whole entry): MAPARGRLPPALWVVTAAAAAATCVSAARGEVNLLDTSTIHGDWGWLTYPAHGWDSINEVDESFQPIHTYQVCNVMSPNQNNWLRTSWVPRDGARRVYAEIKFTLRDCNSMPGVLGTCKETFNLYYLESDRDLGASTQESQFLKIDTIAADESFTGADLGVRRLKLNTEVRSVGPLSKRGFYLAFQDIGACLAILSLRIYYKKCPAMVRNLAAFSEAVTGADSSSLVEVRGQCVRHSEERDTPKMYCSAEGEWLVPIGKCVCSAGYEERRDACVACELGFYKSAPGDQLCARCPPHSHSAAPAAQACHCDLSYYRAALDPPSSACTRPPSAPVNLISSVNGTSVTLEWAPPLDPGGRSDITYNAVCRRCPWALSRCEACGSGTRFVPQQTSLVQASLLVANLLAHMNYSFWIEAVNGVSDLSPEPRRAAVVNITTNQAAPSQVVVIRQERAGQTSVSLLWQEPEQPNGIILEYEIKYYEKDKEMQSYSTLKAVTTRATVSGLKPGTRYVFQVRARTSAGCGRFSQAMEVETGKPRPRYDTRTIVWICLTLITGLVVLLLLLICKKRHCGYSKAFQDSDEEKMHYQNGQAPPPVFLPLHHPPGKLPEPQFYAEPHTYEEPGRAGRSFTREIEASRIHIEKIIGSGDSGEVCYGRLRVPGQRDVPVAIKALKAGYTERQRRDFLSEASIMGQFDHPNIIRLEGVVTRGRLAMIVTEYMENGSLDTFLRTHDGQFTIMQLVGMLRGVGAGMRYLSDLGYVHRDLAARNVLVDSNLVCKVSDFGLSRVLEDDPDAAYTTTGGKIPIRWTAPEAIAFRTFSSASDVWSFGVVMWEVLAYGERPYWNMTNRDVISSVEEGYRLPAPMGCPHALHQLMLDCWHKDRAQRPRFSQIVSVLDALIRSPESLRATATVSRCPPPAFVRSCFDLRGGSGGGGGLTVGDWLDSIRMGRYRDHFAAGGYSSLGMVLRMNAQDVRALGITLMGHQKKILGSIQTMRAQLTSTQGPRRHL

[6] = biological target: Serine/threonine-protein kinase PAK 1 (Homo sapiens) (UniProt Q13153); assay: Inhibition of PAK1 at 1 uM
Sequence of Serine/threonine-protein kinase PAK 1 (Homo sapiens) (Q13153 whole entry): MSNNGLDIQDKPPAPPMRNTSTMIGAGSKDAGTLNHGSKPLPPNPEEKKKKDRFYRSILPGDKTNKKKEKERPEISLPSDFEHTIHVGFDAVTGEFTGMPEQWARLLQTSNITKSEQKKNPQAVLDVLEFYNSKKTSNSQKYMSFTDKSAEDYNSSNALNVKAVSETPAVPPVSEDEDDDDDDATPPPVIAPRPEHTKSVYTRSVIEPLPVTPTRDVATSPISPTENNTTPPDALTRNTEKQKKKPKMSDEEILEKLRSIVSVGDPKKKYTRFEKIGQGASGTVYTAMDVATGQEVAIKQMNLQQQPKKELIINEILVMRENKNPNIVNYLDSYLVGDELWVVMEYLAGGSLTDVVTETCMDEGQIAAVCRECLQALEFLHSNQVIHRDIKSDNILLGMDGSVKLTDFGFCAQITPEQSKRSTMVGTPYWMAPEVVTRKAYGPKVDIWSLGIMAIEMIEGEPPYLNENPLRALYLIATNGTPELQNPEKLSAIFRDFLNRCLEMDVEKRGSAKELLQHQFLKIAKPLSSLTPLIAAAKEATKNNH

[7] = biological target: Tyrosine-protein kinase CSK (Homo sapiens) (UniProt P41240); assay: Inhibition of CSK at 1 uM; summary of the method: as §1
Sequence of Tyrosine-protein kinase CSK (Homo sapiens) (P41240 2-450 limits assumed): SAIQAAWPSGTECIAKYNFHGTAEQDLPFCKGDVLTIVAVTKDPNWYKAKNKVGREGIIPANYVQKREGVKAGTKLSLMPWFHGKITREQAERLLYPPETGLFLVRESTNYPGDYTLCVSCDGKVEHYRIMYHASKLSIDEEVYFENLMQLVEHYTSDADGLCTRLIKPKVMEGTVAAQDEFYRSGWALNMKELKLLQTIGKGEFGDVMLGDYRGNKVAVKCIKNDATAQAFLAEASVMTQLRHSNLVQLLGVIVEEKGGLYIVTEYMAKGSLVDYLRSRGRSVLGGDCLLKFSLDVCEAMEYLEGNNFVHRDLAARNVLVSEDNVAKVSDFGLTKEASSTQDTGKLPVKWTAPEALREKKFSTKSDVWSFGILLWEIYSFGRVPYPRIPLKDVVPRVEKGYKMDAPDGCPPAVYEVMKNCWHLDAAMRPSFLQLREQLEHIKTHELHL

[8] = biological target: T3, Serine/threonine-protein kinase MAK (Homo sapiens) (UniProt P20794); assay: Inhibition of MAK at 1 uM
T3 sequence (whole entry): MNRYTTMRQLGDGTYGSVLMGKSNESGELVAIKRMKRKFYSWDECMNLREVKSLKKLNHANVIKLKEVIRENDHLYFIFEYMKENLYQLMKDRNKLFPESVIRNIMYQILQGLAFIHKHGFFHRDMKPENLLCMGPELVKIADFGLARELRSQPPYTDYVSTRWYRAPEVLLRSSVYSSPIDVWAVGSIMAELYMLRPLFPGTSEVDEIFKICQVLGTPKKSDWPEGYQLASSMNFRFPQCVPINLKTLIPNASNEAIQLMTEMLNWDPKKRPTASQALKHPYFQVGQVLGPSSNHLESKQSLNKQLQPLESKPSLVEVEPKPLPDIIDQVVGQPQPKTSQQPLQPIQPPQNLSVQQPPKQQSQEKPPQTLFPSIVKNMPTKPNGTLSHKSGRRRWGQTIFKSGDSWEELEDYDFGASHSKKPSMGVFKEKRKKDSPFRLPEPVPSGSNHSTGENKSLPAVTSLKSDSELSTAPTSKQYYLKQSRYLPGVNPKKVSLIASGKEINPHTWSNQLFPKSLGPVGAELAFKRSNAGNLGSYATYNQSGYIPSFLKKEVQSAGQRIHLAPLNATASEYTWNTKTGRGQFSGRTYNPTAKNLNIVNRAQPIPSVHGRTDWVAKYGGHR

Sequence of Tyrosine-protein kinase ABL1 (Homo sapiens), P00519 [E255K] (P00519 whole entry E255K): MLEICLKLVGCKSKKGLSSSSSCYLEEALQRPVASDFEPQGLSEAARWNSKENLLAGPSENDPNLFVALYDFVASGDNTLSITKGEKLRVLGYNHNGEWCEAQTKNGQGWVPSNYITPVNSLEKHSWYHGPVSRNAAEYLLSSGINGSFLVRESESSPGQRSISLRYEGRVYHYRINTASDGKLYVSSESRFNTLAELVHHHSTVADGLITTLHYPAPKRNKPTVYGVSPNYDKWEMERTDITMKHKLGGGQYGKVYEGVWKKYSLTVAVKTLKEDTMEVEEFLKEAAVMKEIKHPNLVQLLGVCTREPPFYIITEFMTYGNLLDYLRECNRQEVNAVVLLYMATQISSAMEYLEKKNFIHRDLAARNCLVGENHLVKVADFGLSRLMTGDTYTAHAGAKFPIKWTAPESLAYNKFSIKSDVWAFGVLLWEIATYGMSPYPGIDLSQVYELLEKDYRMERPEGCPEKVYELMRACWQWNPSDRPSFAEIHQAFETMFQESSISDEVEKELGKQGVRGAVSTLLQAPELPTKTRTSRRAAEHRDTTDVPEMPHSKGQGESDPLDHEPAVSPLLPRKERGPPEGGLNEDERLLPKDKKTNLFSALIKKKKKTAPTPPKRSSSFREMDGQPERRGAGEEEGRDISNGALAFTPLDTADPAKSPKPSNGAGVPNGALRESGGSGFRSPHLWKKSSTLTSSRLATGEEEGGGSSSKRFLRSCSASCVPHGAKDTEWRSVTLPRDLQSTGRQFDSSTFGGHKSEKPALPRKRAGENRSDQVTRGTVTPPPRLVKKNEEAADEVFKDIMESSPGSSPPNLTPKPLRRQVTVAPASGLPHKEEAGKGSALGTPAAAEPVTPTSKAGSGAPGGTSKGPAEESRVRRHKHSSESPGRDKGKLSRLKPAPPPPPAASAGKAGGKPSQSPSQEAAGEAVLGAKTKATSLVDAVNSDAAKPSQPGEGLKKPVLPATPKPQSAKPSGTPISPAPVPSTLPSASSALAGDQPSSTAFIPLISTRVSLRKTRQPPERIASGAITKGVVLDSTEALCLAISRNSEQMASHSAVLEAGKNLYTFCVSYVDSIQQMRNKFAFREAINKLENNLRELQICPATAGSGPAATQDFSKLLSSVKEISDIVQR
Sequence of Serine/threonine-protein kinase 25 (Homo sapiens) (O00506 whole entry, looked up): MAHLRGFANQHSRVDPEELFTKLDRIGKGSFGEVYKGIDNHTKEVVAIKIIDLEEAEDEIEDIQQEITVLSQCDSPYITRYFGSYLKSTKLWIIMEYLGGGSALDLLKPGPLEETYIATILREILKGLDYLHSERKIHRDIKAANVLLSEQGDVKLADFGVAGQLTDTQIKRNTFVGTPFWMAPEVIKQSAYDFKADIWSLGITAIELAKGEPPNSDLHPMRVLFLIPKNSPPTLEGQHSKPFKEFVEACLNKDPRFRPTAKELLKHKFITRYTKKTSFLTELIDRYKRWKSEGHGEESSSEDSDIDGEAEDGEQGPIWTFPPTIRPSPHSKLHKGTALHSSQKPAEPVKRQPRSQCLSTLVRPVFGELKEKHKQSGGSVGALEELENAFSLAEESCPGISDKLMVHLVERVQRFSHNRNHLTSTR

SMILES | inhibition [1] | inhibition [2] | inhibition [3] | inhibition [4] | inhibition [5] | inhibition [6] | inhibition [7] | inhibition [8]
CN1CCN(c2ccc(-c3cnc4c(c3)N(Cc3cc(Cl)ccc3Cl)CCN4)cn2)CC1 | < 50% | < 50% | < 50% | < 50% | < 50% | < 50% | < 50% | < 50%
COC1CCN(C(=O)c2ccc(-c3cnc4c(c3)N(Cc3cc(Cl)ccc3C(F)(F)F)CCN4)cc2)CC1 |  | < 50% |  | < 50% | < 50% | < 50% | < 50% | 
FC(F)(F)c1ccc(Cl)cc1CN1CCNc2ncc(-c3ccnc(N4CCNCC4)c3)cc21 | < 50% | < 50% | < 50% | < 50% | < 50% | < 50% | < 50% | < 50%
CC(=O)N1CCN(c2cc(-c3cnc4c(c3)N(Cc3cc(Cl)ccc3C(F)(F)F)CCN4)ccn2)CC1 | < 50% | < 50% | < 50% | < 50% | < 50% | < 50% | < 50% | < 50%
O=C(O)c1ccc(-c2cnc3c(c2)N(Cc2cc(Cl)ccc2C(F)(F)F)CCN3)cc1 |  | < 50% |  | < 50% | < 50% | < 50% | < 50% | 
CN1CCN(c2ccc(-c3cnc4c(c3)N(Cc3c(F)ccc(F)c3Cl)CCN4)cn2)CC1 | < 50% | 70% | < 50% | < 50% | < 50% | < 50% | < 50% | < 50%
CN1CCN(c2ccc(-c3cnc4c(c3)N(Cc3cc(F)ccc3F)CCN4)cn2)CC1 | < 50% | < 50% | < 50% | 62.1% | < 50% | < 50% | < 50% | < 50%

Further lines, results first:

inhibition [1] | inhibition [2] | inhibition [3] | inhibition [4] | inhibition [5] | inhibition [6] | inhibition [7] | inhibition [8] | SMILES
< 50% | < 50% | < 50% | < 50% | < 50% | < 50% | < 50% | < 50% | CN1CCN(c2ccc(-c3cnc4c(c3)N(Cc3cc(Cl)ccc3C(F)(F)F)CCN4)cn2)CC1
 | < 50% |  | < 50% | < 50% | < 50% | < 50% |  | O=C(c1ccc(-c2cnc3c(c2)N(Cc2cc(Cl)ccc2C(F)(F)F)CCN3)cc1)N1CCCCC1
 | < 50% |  | 81% | < 50% | < 50% | < 50% |  | O=C(c1ccc(-c2cnc3c(c2)N(Cc2cc(Cl)ccc2C(F)(F)F)CCN3)cc1)N1CCC(N2CCCC2)CC1
